According to PubChem BioAssay AID588487 (The Scripps Research Institute Molecular Screening Center, 2011):
Calls of active or inactive are those of the source.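 Rule for the calls: active = inhibition of at least 50% against any of four protein arginine deiminase enzymes; inactive = the rest.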

Experiments:
Assay in all cases: PAD isozyme probe labeling blockade – biochemical, fluorescence, gel-based ABPP, HTS hits, orthogonal assay for PAD4 inhibitor project, late-stage follow-up (AID 588487)
[1] = target: Protein-arginine deiminase type-4 (Homo sapiens) (UniProt Q9UM07); details: recombinant PAD1-4, gel-based ABPP, RFA probe fluorescence; PAD4; at 10 µM; hits give high values
Method in brief: (§1)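 Assay system: recombinant PAD1, PAD2, PAD3 or PAD4 / Probe or stimulus: RFA fluorescent probe at 1 µM / Doses: single compound dose of 10 µM, DMSO vehicle / Timing: 15 min compound pre-incubation plus 30 min probe step, 37 °C / Technique: in-gel fluorescence scan of probe-labeled PAD band after SDS-PAGE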

[2] = target: Protein-arginine deiminase type-3 (Homo sapiens) (UniProt Q9ULW8); details: recombinant PAD1-4, gel-based ABPP, RFA probe fluorescence; PAD3; at 10 µM; hits give high values
Method in brief: as §1

[3] = target: Protein-arginine deiminase type-1 (Homo sapiens) (UniProt Q9ULC6); details: recombinant PAD1-4, gel-based ABPP, RFA probe fluorescence; PAD1; at 10 µM; hits give high values
Method in brief: as §1

[4] = target: Protein-arginine deiminase type-2 (Homo sapiens) (UniProt Q9Y2J8); details: recombinant PAD1-4, gel-based ABPP, RFA probe fluorescence; PAD2; at 10 µM; hits give high values
Method in brief: as §1

Protein-arginine deiminase type-1 (Homo sapiens), sequence (Q9ULC6 whole entry, looked up): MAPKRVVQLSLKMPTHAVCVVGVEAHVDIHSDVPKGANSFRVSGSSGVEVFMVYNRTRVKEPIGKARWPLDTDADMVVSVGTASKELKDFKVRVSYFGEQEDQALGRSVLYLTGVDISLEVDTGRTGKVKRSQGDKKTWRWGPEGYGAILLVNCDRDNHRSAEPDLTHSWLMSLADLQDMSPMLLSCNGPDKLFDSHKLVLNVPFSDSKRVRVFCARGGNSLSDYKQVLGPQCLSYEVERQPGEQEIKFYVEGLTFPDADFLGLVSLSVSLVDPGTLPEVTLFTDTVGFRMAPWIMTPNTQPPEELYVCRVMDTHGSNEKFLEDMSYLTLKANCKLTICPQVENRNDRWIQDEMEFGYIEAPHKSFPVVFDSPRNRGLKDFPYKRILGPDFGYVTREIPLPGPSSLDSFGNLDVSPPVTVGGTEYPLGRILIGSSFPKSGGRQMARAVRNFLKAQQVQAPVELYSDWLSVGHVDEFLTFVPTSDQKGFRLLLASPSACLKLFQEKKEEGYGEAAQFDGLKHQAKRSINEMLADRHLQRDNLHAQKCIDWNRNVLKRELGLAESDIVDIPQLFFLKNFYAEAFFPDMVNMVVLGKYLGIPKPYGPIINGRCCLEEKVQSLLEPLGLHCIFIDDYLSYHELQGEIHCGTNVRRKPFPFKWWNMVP
Protein-arginine deiminase type-2 (Homo sapiens), sequence (Q9Y2J8 whole entry, looked up): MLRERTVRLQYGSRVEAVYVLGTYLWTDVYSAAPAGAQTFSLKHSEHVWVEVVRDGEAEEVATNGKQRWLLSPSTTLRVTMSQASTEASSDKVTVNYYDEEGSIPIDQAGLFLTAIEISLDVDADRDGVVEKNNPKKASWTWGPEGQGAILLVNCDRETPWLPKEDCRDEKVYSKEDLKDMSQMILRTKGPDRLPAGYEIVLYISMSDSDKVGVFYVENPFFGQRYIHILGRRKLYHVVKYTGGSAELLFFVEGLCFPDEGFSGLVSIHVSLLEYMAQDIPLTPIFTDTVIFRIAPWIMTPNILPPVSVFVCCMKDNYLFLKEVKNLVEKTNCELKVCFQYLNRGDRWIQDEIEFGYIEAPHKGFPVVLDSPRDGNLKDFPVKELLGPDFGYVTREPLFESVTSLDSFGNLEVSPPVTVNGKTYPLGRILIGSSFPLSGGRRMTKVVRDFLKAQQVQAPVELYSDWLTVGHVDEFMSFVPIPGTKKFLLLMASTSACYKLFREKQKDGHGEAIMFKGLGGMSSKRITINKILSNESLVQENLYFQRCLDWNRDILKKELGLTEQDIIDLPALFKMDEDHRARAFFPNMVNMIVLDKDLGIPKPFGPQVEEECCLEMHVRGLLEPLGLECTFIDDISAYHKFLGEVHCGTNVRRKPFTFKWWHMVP
Protein-arginine deiminase type-3 (Homo sapiens), sequence (Q9ULW8 whole entry, looked up): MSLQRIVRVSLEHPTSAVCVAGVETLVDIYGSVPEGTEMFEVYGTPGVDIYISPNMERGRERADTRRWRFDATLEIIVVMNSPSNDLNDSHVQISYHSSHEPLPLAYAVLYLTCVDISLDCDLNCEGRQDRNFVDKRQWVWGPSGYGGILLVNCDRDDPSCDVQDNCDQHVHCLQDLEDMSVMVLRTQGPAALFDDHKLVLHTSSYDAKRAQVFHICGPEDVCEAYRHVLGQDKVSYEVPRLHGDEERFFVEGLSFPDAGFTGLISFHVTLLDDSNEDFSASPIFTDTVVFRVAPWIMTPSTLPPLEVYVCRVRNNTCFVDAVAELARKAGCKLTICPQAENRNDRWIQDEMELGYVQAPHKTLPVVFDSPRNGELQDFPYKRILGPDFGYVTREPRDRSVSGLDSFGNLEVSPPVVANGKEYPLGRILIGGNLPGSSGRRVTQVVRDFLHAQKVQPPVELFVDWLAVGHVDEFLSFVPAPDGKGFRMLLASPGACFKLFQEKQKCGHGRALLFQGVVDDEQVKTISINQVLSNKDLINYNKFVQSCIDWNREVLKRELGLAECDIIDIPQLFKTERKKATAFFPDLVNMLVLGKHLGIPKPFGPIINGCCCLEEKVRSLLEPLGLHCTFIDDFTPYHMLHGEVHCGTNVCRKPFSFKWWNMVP
Protein-arginine deiminase type-4 (Homo sapiens), sequence (Q9UM07 whole entry, looked up): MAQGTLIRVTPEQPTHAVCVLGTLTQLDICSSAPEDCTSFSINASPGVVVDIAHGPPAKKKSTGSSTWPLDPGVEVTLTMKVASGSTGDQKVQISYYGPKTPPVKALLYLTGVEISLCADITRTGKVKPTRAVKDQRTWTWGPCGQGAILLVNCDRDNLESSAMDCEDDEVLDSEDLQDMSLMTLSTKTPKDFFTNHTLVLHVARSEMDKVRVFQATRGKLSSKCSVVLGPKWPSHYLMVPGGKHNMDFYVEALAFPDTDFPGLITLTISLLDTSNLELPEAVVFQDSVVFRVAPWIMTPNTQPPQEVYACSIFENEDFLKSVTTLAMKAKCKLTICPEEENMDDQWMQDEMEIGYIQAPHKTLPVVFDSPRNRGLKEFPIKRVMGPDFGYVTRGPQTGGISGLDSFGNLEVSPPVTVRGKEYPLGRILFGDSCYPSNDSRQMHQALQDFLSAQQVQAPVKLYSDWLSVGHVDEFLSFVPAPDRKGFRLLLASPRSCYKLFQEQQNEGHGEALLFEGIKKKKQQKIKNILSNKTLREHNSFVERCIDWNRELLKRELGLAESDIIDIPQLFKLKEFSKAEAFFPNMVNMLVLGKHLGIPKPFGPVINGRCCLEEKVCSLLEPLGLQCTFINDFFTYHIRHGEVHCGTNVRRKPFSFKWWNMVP

SMILES	inhibition [1]	inhibition [2]	inhibition [3]	inhibition [4]
Cc1ccc(C2CC(=O)Oc3cc(O)ccc32)cc1 (stereo unspecified)	-30% (inactive)	43% (inactive)	40% (inactive)	-2% (inactive)
COCc1cc(C)nc(SCC(=O)Nc2ccc3c(c2)n(C)c(=O)n3C)c1C#N	38% (inactive)	-43% (inactive)	15% (inactive)	31% (inactive)
Cc1cc(-c2nnc(SCC(=O)Nc3ccc(F)c(F)c3)n2N)n[nH]1	51%	-20% (inactive)	43% (inactive)	62%
CCN(CC)S(=O)(=O)c1ccc(C)c(NS(=O)(=O)c2cc(/C=C/C(=O)O)cc(OC)c2OC)c1	40% (inactive)	33% (inactive)	9% (inactive)	40% (inactive)
COc1ccc(C2=CC(c3ccc(OC)c(OC)c3)NC(=S)N2)cc1 (stereo unspecified)	-50% (inactive)	36% (inactive)	37% (inactive)	-9% (inactive)
COc1cccc(NC(=O)C2c3cc(OC)c(OC)cc3C(=O)N(C)C2c2cccnc2)c1 (stereo unspecified)	61%	26% (inactive)	15% (inactive)	22% (inactive)
COc1ccc(-c2cc(=O)[nH][nH]2)cc1	35% (inactive)	32% (inactive)	58%	53%
Cc1cc2ncn(-c3ncccc3[N+](=O)[O-])c2cc1C	29% (inactive)	-25% (inactive)	46% (inactive)	25% (inactive)
Cc1nn(-c2cccc(Cl)c2)c2c1C(c1cccnc1)C(C#N)=C(N)O2 (stereo unspecified)	53%	-34% (inactive)	74%	28% (inactive)
COc1ccc(OC)c(C2C(C#N)=C(N)Oc3c2c(C)nn3-c2ccc(C)cc2)c1 (stereo unspecified)	31% (inactive)	-37% (inactive)	22% (inactive)	18% (inactive)
COc1ccc(-c2nc(C(=O)NCCCN3CCOCC3)cc3c2[nH]c2ccccc23)cc1OC	10% (inactive)	-12% (inactive)	30% (inactive)	18% (inactive)
COc1cc(NC2c3ccccc3C(=O)N2Cc2ccccc2Cl)cc(OC)c1 (stereo unspecified)	18% (inactive)	-3% (inactive)	38% (inactive)	17% (inactive)
Cc1ccc(-c2nc3sc(C#N)c(N)n3c(=O)c2C#N)cc1	38% (inactive)	31% (inactive)	32% (inactive)	16% (inactive)
O=C(NC1CCCCC1)C(c1cccs1)N(CCCN1CCOCC1)C(=O)c1ccc(-c2ccccc2)[nH]1 (stereo unspecified)	59%	15% (inactive)	-42% (inactive)	-27% (inactive)
Cc1oc2c(C)c(O)ccc2c(=O)c1-c1ccc2ccccc2n1	1% (inactive)	42% (inactive)	-33% (inactive)	50%
COc1cccc(C2=CC(c3ccc(OC)c(OC)c3)NC(=S)N2)c1 (stereo unspecified)	-9% (inactive)	-3% (inactive)	-9% (inactive)	14% (inactive)
O=C(CN1CCCCCC1)Nc1ccc(Br)cc1Br	-53% (inactive)	31% (inactive)	41% (inactive)	-16% (inactive)
Cn1c(=O)c2c(ncn2CC(=O)Nc2nc(-c3ccccc3Cl)cs2)n(C)c1=O	80%	-19% (inactive)	0% (inactive)	25% (inactive)
O=c1cc(-c2cccc([N+](=O)[O-])c2)[nH][nH]1	29% (inactive)	5% (inactive)	24% (inactive)	18% (inactive)
Cc1cc(C)c(C#N)c(Sc2ccccc2N)n1	6% (inactive)	5% (inactive)	36% (inactive)	38% (inactive)
COc1ccc(CCNC(=O)COC(=O)c2ccc(C)s2)cc1	72%	-38% (inactive)	-2% (inactive)	40% (inactive)
CCN(CC)c1cccc(OC2=NS(=O)(=O)c3ccccc32)c1	17% (inactive)	32% (inactive)	60%	50%

SMILES	inhibition [1]	inhibition [2]	inhibition [3]	inhibition [4]
COc1cccc(/C=C2/CN(C)CC3=C2OC(N)=C(C#N)C3c2cccc(OC)c2)c1 (stereo unspecified)	-5% (inactive)	48% (inactive)	-47% (inactive)	92%
Cc1nonc1OC(C)CNc1ccc([N+](=O)[O-])cc1 (stereo unspecified)	22% (inactive)	38% (inactive)	46% (inactive)	38% (inactive)
Cc1c(NC(=O)CSc2nccn2C)c(=O)n(-c2ccccc2)n1C	66%	-7% (inactive)	46% (inactive)	35% (inactive)
Cn1c(SCC(=O)Nc2ccc(Br)cn2)nnc1C1CC1	15% (inactive)	-19% (inactive)	17% (inactive)	19% (inactive)
COc1ccc(-c2noc3c2-c2nc(-c4ccc(Br)cc4)sc2CC3)cc1	47% (inactive)	-23% (inactive)	33% (inactive)	32% (inactive)
Cc1cc(C)c(C)c(S(=O)(=O)N2CCC(C(=O)N3CCCC3)CC2)c1C	39% (inactive)	22% (inactive)	-32% (inactive)	-43% (inactive)
COc1ccc(/C=C2/C(=O)N(c3ccccc3)N=C2C)cc1	35% (inactive)	35% (inactive)	20% (inactive)	47% (inactive)
CN(C)CCCNc1cn[nH]c(=O)c1Cl	41% (inactive)	-58% (inactive)	33% (inactive)	61%
O=C(COc1ccccc1F)N1CCN(S(=O)(=O)/C=C/c2ccccc2)CC1	42% (inactive)	3% (inactive)	-10% (inactive)	25% (inactive)
COc1ccc(S(=O)(=O)Nc2ccccc2C)cc1	57%	-13% (inactive)	23% (inactive)	57%
CC(NC(=O)Nc1ccc(O)cc1)(C(F)(F)F)C(F)(F)F	60%	-29% (inactive)	29% (inactive)	31% (inactive)
CN(C)C(CNC(=O)c1cc2ccccc2o1)c1ccco1 (stereo unspecified)	24% (inactive)	35% (inactive)	11% (inactive)	46% (inactive)
Cc1nn(-c2ccccc2)c(C)c1NC(=O)COc1ccc(Cl)cc1Cl	12% (inactive)	57%	2% (inactive)	29% (inactive)
COc1ccc(/C=N/Nc2nncn2N)cc1Br	55%	-24% (inactive)	30% (inactive)	44% (inactive)
O=C1CC(c2cccnc2)=NN1c1ccccc1	4% (inactive)	34% (inactive)	37% (inactive)	34% (inactive)
Cn1c(N)c(C(=O)COC(=O)COc2ccc(Br)cc2)c(=O)n(C)c1=O	20% (inactive)	19% (inactive)	16% (inactive)	51%
COc1ccc(-c2cc(=O)n(CCC#N)[nH]2)cc1	32% (inactive)	35% (inactive)	17% (inactive)	17% (inactive)
CCN(Cc1ccc2c(c1)OCCO2)C(=O)CSc1nc(C)nc2sc(C)c(C)c12	-38% (inactive)	24% (inactive)	43% (inactive)	24% (inactive)
N#CCCn1[nH]c(-c2ccccc2)cc1=O	32% (inactive)	3% (inactive)	47% (inactive)	29% (inactive)
COc1ccc(CCNC(=O)c2c[nH]c3ccc(F)cc3c2=O)cc1OC	33% (inactive)	23% (inactive)	-15% (inactive)	35% (inactive)
S=C(NCc1ccco1)Nc1cccc(Cl)c1	1% (inactive)	43% (inactive)	46% (inactive)	25% (inactive)
CS(=O)(=O)c1ccc(N)c(SSc2cc(S(C)(=O)=O)ccc2N)c1	-7% (inactive)	35% (inactive)	27% (inactive)	14% (inactive)
